# According to PubChem BioAssay AID504823 (Southern Research Specialized Biocontainment Screening …, 2011):
# System: HEp-2 RSV Long CPE inhibition, luminescence viability
# Assay: RSV-infected HEp-2 viability protection – cell-based, RSV Long, synthesized compounds, set 9, dose response (AID 504823)
# Method in brief: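 Assay system: RSV Long-infected HEp-2 cells | Reagent: RSV strain Long at multiplicity of infection 0.45 | Doses: 0.5% DMSO final | Incubation: 6 days, 37 °C | Signal: Luminescent CPE readout | Read-out basis: % CPE inhibition scaled to cell-only and virus-only wells, IC50 by 4-parameter fit | Controls: Cell-only and virus control wells | Replication: Triplicate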
row,SMILES,IC50 [nM]
1,COCCCNC(=O)c1ccc(Cn2c(=O)c3ccccc3n(Cc3ccc([N+](=O)[O-])cc3)c2=O)cc1,< 1200
2,COCCCNC(=O)c1ccc(Cn2c(=O)c3ccccc3n(Cc3ccc(OC)cc3)c2=O)cc1,2400
3,COCCCNC(=O)c1ccc(Cn2c(=O)c3ccccc3n(Cc3ccc(Cl)cc3)c2=O)cc1,< 1200
4,COCCCNC(=O)c1ccc(Cn2c(=O)c3ccccc3n(Cc3ccc4nonc4c3)c2=O)cc1,5600
5,COCCCNC(=O)c1ccc(Cn2c(=O)c3ccccc3n(Cc3ccc(Br)cc3)c2=O)cc1,< 1200
6,COc1ccccc1CNC(=O)C1CCN(S(=O)(=O)c2cccc3nonc23)CC1,2900
7,COCCCNC(=O)c1ccc(Cn2c(=O)c3ccccc3n(Cc3ccc(C)c(C(F)(F)F)c3)c2=O)cc1,< 1200
8,Cc1ccc(C)c(NC(=O)[C@@H]2CCCN2S(=O)(=O)c2cccc3cccnc23)c1,3200
9,COCCCNC(=O)c1ccc(Cn2c(=O)c3ccccc3n(Cc3ccc(C(F)(F)F)cc3)c2=O)cc1,< 1200
